As a reminder, the IC50 is the concentration at which inhibition is half-maximal.

The source of these data is ChEMBL document CHEMBL2412972, “Design, synthesis and biological evaluation of novel triaryl (Z)-olefins as tamoxifen analogues” (Bioorg Med Chem Lett, 2013).

The test system of assay [1] is MDA-MB-231. In words: Antiproliferative activity against human MDA-MB-231 cells after 72 hrs by MTT assay. The format is functional, cell-based. Conditions: MDA-MB-231, 72 h. The gist of the method:
(§1)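 Cells were seeded in 96-well plates for 24 h, then exposed to a range of concentrations for 72 h in DMEM/F-12 with 5% FBS. DMSO vehicle controls were matched. MTT was added at 0.5 mg/ml for 2 h at 37 °C, solubilized in DMSO, and read at 570 nm. IC50 is the concentration giving 50% cell death relative to DMSO control. Mean ± SD, n = 6.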
On the technique in general: Tetrazolium assays rely on reduction of a dye to a coloured formazan, in cell work by metabolically active cells.

Assay [2] deals with MCF7. In words: Antiproliferative activity against human MCF7 cells after 72 hrs by MTT assay. It is filed as functional, cell-based. Conditions: MCF7, 72 h. The gist of the method:
as §1

Assay [3] deals with MCF7. The experiment in a line: Induction of apoptosis in human MCF7 cells assessed as caspase 3/7 activation after 72 hrs by luminescence assay. It is filed as functional, cell-based. The gist of the method: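 MCF-7 cells were plated at 1×10^4 per well, incubated for 24 h, then treated for 72 h. Caspase-3/7 activity was measured with a Caspase-Glo luminogenic DEVD substrate, and luminescence was reported as relative light units. Compared with DMSO vehicle; mean ± SD, n = 6.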

Assay [4] relates to MCF7. The experiment in a line: Antiproliferative activity against human MCF7 cells at 5 uM after 72 hrs by MTT assay in presence of estradiol. It is filed as functional, cell-based. The gist of the method: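 MCF-7 cells (ATCC) were maintained in DMEM/F-12 with 10% FBS at 37 °C and 5% CO2. They were seeded for 24 h, then treated with 5 µM test agent for 72 h in 5% FBS medium, with and without estradiol. Read-out was MTT absorbance at 570 nm, expressed as percent of control wells. Two experiments, each with six replicates; mean ± SD.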

Assay [5] relates to MDA-MB-231. The experiment in a line: Ratio of tamoxifen IC50 to compound IC50 for human MDA-MB-231 cells after 72 hrs by MTT assay. It is filed as functional.
Assay [6] deals with MCF7. The experiment in a line: Ratio of tamoxifen IC50 to compound IC50 for human MCF7 cells after 72 hrs by MTT assay. It is filed as functional.

Calls of active or inactive are those of the source. No cut-off for these calls is given here. Where only a bound is given, the exact number is not on record here.

Consider `C/C(=C(\c1ccccc1)c1ccc(OCCN2CCCCC2)cc1)c1ccccc1`, for which the IC50 with MDA-MB-231 [1] was determined as 73.5 µM; in the assay with MCF7 [2], 55.5 µM.
Consider `C/C(=C(\c1ccccc1)c1ccc(OCCN2CCN(C)CC2)cc1)c1ccccc1`, for which the outcome in the assay with MCF7 [3] and in the assay on MCF7 [4] was Active. Also, the “Ratio IC50” value with MDA-MB-231 [5] and in the assay with MCF7 [6] was 2 in each case. In addition, the results for the IC50 in the assay on MDA-MB-231 [1] and in the assay with MCF7 [2] were 10.5 µM and 6.75 µM, respectively.
Regarding `C/C(=C(\c1ccccc1)c1ccc(OCCN2CCNCC2)cc1)c1ccccc1`, the IC50 with MDA-MB-231 [1] and with MCF7 [2] was more than 100 µM each time.
Regarding `CC/C(=C(\c1ccccc1)c1ccc(OCCN(C)C)cc1)c1ccccc1` [TAMOXIFEN], the IC50 with MDA-MB-231 [1] was 64.8 µM; with MCF7 [2], 28 µM.
With `C/C(=C(\c1ccccc1)c1ccc(OCCN2CCNCC2)cc1)c1ccc(F)cc1`, the result in the assay with MCF7 [3] and in the assay on MCF7 [4] was Active. Also, the “Ratio IC50” value with MDA-MB-231 [5] and in the assay with MCF7 [6] was 2 each time. Besides, the IC50 with MDA-MB-231 [1] was 13 µM; with MCF7 [2], 5.58 µM.
Consider `C/C(=C(\c1ccccc1)c1ccc(OCCN2CCCCC2)cc1)c1ccc(F)cc1`, for which the IC50 stood at 43 µM in the assay on MDA-MB-231 [1] and 16.6 µM in the assay with MCF7 [2].
The like results for `C/C(=C(\c1ccccc1)c1ccc(OCCN2CCN(C)CC2)cc1)c1ccc(F)cc1` were, in that order, more than 100 µM and 86.3 µM.
